According to ChEMBL document CHEMBL1938254, “Semisynthetic neoboutomellerone derivatives as ubiquitin-proteasome pathway inhibitors” (Bioorg Med Chem, 2012):
Calls of active or inactive are those of the source. No cut-off for these calls is given here.

Legend:
[1] = system: DLD-1; assay: Inhibition of 20S proteasome in human DLD1 cells transfected with 4Ub-Luc gene assessed as bioluminescence induction factor at 5 uM after 8 hrs by luciferase reporter gene assay relative to epoxomicin; assay type: cell-based
Method in brief: (§1)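 Stably transfected DLD-1 cells expressing 4Ub-Luc reporter, cultured in MEM with 5% heat-inactivated serum. Seeded at 10⁴ cells/well and treated with compound or solvent for 8 h. Luciferase activity in lysates read by luminometer. Induction factor = signal of treated over untreated cells, normalised to epoxomicin at 10^-7 M run in parallel (set to 100). IF ≥10 counted active.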

[2] = system: DLD-1; assay: Inhibition of peptide-glutamyl-peptide-hydrolyzing activity of 20S proteasome in human DLD1 cells transfected with 4Ub-Luc gene using Z-Leu-Leu-Glu-AMC as substrate at 40 uM after 6 hrs by spectrofluorometric analysis; assay type: cell-based
Method in brief: (§2)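 Stably transfected DLD-1 4Ub-Luc cells seeded at 10⁴ cells/well, exposed to compound or solvent for 6 h, then incubated a further 30 min in reaction buffer (30 mM Tris–HCl pH 7.5, 1 mM ATP) with an activity-specific fluorogenic substrate; cellular proteasome activity read by fluorescence. Cells grown in MEM with 5% heat-inactivated serum.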

[3] = system: DLD-1; assay: Inhibition of chymotrypsin-like activity of 20S proteasome in human DLD1 cells transfected with 4Ub-Luc gene using Succinyl-Leu-Leu-Val-Tyr-AMC as substrate at 20 uM after 6 hrs by spectrofluorometric analysis; assay type: cell-based; method in brief: as §2
[4] = Cytotoxicity against human WM266.4 cells after 72 hrs by ATPlite assay; assay type: functional, cell-based; settings: WM 266-4, 72 h
Method in brief: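 WM-266-4 metastatic melanoma cells grown in DMEM with 10% fetal calf serum, 2 mM L-glutamine, fungizone and penicillin–streptomycin at 37 °C, 5% CO2. Seeded at 3 × 10⁴ cells/ml, left 24 h, then exposed to increasing compound concentrations for 72 h. Viability read as ATP level (ATPlite). IC50 from nonlinear sigmoidal fit with variable Hill slope; mean of two independent experiments.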

[5] = Inhibition of chymotrypsin-like activity of 20S proteasome in human DLD1 cells transfected with 4Ub-Luc gene using Succinyl-Leu-Leu-Val-Tyr-AMC as substrate after 6 hrs by spectrofluorometric analysis; assay type: cell-based; settings: dld-1
Method in brief: (§3)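 DLD-1 4Ub-Luc cells seeded at 10⁴ cells/well, exposed to compound or solvent for 6 h, then 30 min in reaction buffer (30 mM Tris–HCl pH 7.5, 1 mM ATP). Chymotrypsin-like and PGPH activities read with specific fluorogenic substrates.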

[6] = Inhibition of peptide-glutamyl-peptide-hydrolyzing activity of 20S proteasome in human DLD1 cells transfected with 4Ub-Luc gene using Z-Leu-Leu-Glu-AMC as substrate after 6 hrs by spectrofluorometric analysis; assay type: cell-based; settings: dld-1; method in brief: as §3
[7] = system: DLD-1; assay: Inhibition of 20S proteasome in human DLD1 cells transfected with 4Ub-Luc gene assessed as bioluminescence induction factor at 0.1 uM after 8 hrs by luciferase reporter gene assay relative to epoxomicin; assay type: cell-based; method in brief: as §1
[8] = system: DLD-1; assay: Inhibition of 20S proteasome in human DLD1 cells transfected with 4Ub-Luc gene assessed as bioluminescence induction factor at 1 uM after 8 hrs by luciferase reporter gene assay relative to epoxomicin; assay type: cell-based; method in brief: as §1
[9] = system: DLD-1; assay: Inhibition of 20S proteasome in human DLD1 cells transfected with 4Ub-Luc gene assessed as bioluminescence induction factor at 0.5 uM after 8 hrs by luciferase reporter gene assay relative to epoxomicin; assay type: cell-based; method in brief: as §1
[10] = system: DLD-1; assay: Inhibition of 20S proteasome activity in human DLD1 cells transfected with 4Ub-Luc gene assessed as bioluminescence induction factor at 10 uM after 8 hrs by luciferase reporter gene assay relative to epoxomicin; assay type: cell-based; method in brief: as §1

IC50 [5]	IC50 [6]	Compound	fold change (FC) [1]	inhibition [2]	inhibition [3]	IC50 [4]	fold change (FC) [7]	fold change (FC) [8]	fold change (FC) [9]	fold change (FC) [10]
–	–	C[C@]12C(=O)C=CCC1=CC[C@@H]1[C@@H]2CC[C@]2(O)C(=O)O[C@@]3(C)[C@H]4C[C@]5(C)[C@@H](CO[C@@]16O[C@@]32[C@H]5C6=O)C(=O)O4	19	Active	Active	–	–	–	–	–
6 nM	60 nM	CC[C@H](C)[C@H](NC(=O)[C@H]([C@@H](C)CC)N(C)C(C)=O)C(=O)N[C@H](C(=O)N[C@@H](CC(C)C)C(=O)[C@@]1(C)CO1)[C@@H](C)O [EPOXOMYCIN]	–	–	–	4.8 nM	100	112	–	–
31000 nM	45000 nM	C=C(C(=O)[C@H](O)[C@@H](C)[C@H]1[C@@H](OC(C)=O)C[C@@]2(C)[C@@H]3CC[C@H]4[C@H](C)C(=O)C=C[C@@]45C[C@@]35CC[C@]12C)[C@@H](C)COC(C)=O	29	–	–	990 nM	–	26	1.7	6
0.2 nM	0.9 nM	CC(C)C[C@H](NC(=O)[C@H](Cc1ccccc1)NC(=O)c1cnccn1)B(O)O [BORTEZOMIB]	–	–	–	35 nM	133	117	–	–
17000 nM	23000 nM	C=C(C(=O)[C@H](OC(=O)CNC(=O)OC(C)(C)C)[C@@H](C)[C@H]1[C@@H](OC(C)=O)C[C@@]2(C)[C@@H]3CC[C@H]4[C@H](C)C(=O)C=C[C@@]45C[C@@]35CC[C@]12C)[C@@H](C)COC(C)=O	3.4	–	–	1000 nM	–	69	76	1.6
70 nM	300 nM	CC(=O)N[C@@H](CSC(=O)[C@]1([C@@H](O)C(C)C)NC(=O)[C@H](C)[C@@H]1O)C(=O)O [LACTACYSTIN]	106	–	–	–	6.2	72	–	93

Compound	IC50 [5]	IC50 [6]	fold change (FC) [1]	inhibition [2]	inhibition [3]	IC50 [4]	fold change (FC) [7]	fold change (FC) [8]	fold change (FC) [9]	fold change (FC) [10]
C=C(C(=O)[C@H](O)[C@@H](C)[C@H]1[C@@H](OC(C)=O)C[C@@]2(C)[C@@H]3CC[C@H]4[C@H](C)C(=O)C=C[C@@]45C[C@@]35CC[C@]12C)[C@@H](C)CO	42000 nM	51000 nM	28	–	–	1600 nM	–	45	1.4	2.9
